Values joined by “and” are separate entries in the source; they are usually repeats but may differ in a detail not shown here. Equal entries are not always repeated.
Legend:
HEK-293T = assay: Multiplex assay against HEK293T; type: toxicity, cell-based; conditions: human, number of replicates 2
How it was run: (§1)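 Tubulin, mitochondrial-mass and membrane-permeability phenotypes are per cents of healthy-nucleus cells. Cells were gated by CellPathfinder machine learning into Hoechst high-intensity objects or normal cells, normal cells into healthy, pyknosed or fragmented nuclei, and pyknosed cells into mitotic or apoptotic. Before that, live cells stained at seeding with Hoechst33342, BioTracker Green Microtubule Cytoskeleton Dye, MitoTracker Red and Annexin V Alexa Fluor 680 were imaged on a CQ1 microscope at 37°C and 5% CO2 after compound addition.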

U2OS = assay: Multiplex assay against U2OS; type: toxicity, cell-based; conditions: human, number of replicates 2; how it was run: as §1
[1] = 12 h, 1 µM, compound concentration 1 uM
[2] = 12 h, 10 µM, compound concentration 10 uM
[3] = 24 h, 1 µM, compound concentration 1 uM
[4] = 24 h, 10 µM, compound concentration 10 uM
[5] = 48 h, 1 µM, compound concentration 1 uM
[6] = 48 h, 10 µM, compound concentration 10 uM

## Cc1cc(-c2cnc(N)c3c(-c4ccc5scnc5c4)csc23)n(C)n1
HEK-293T; [1]
  Population Apoptotic (%): 53% and 52%
  Population Fragmented Nuclei (%): 5% and 2%
  Population Healthy Nuclei (%): 81% and 85%
  Population Hoechst High Intensity Objects (%): 7% and 6%
  Population Membrane Permeable-Phenotype (%): 3% and 1%
  Population Mitochondria Different-Phenotype (%): 21% and 11%
  Population Mitotic Cells (%): 46% and 47%
  Population Normal (%): 92% and 93%
  Population Pyknosed Nuclei (%): 13% and 11%
  Population Tubulin-Different-Phenotype (%): 61% and 56%
  Total Cell Count: 648 and 641
HEK-293T; [2]
  Population Apoptotic (%): 45% and 68%
  Population Fragmented Nuclei (%): 4% and 3%
  Population Healthy Nuclei (%): 77% and 84%
  Population Hoechst High Intensity Objects (%): 17% and 13%
  Population Membrane Permeable-Phenotype (%): 4% and 2%
  Population Mitochondria Different-Phenotype (%): 59% and 57%
  Population Mitotic Cells (%): 54% and 31%
  Population Normal (%): 82% and 86%
  Population Pyknosed Nuclei (%): 17% and 12%
  Population Tubulin-Different-Phenotype (%): 92% and 91%
  Total Cell Count: 429 and 378
HEK-293T; [3]
  Population Apoptotic (%): 49% and 53%
  Population Fragmented Nuclei (%): 7% and 6%
  Population Healthy Nuclei (%): 85% and 86%
  Population Hoechst High Intensity Objects (%): 8% and 9%
  Population Membrane Permeable-Phenotype (%): 3% and 1%
  Population Mitochondria Different-Phenotype (%): 10% and 4%
  Population Mitotic Cells (%): 50% and 46%
  Population Normal (%): 91% and 90%
  Population Pyknosed Nuclei (%): 7%
  Population Tubulin-Different-Phenotype (%): 38% and 39%
  Total Cell Count: 943 and 990
HEK-293T; [4]
  Population Apoptotic (%): 56% and 69%
  Population Fragmented Nuclei (%): 6% and 3%
  Population Healthy Nuclei (%): 79% and 82%
  Population Hoechst High Intensity Objects (%): 17% and 13%
  Population Membrane Permeable-Phenotype (%): 2% and 1%
  Population Mitochondria Different-Phenotype (%): 65%
  Population Mitotic Cells (%): 43% and 30%
  Population Normal (%): 82% and 86%
  Population Pyknosed Nuclei (%): 14%
  Population Tubulin-Different-Phenotype (%): 94% and 92%
  Total Cell Count: 457 and 429
HEK-293T; [5]
  Population Apoptotic (%): 17% and 10%
  Population Fragmented Nuclei (%): 14% and 9%
  Population Healthy Nuclei (%): 83% and 86%
  Population Hoechst High Intensity Objects (%): 9% and 10%
  Population Membrane Permeable-Phenotype (%): 6% and 2%
  Population Mitochondria Different-Phenotype (%): 0%
  Population Mitotic Cells (%): 82% and 89%
  Population Normal (%): 90% and 89%
  Population Pyknosed Nuclei (%): 2% and 4%
  Population Tubulin-Different-Phenotype (%): 19%
  Total Cell Count: 2410 and 2184
HEK-293T; [6]
  Population Apoptotic (%): 62% and 80%
  Population Fragmented Nuclei (%): 9%
  Population Healthy Nuclei (%): 85% and 84%
  Population Hoechst High Intensity Objects (%): 17%
  Population Membrane Permeable-Phenotype (%): 7% and 2%
  Population Mitochondria Different-Phenotype (%): 24% and 30%
  Population Mitotic Cells (%): 37% and 20%
  Population Normal (%): 82%
  Population Pyknosed Nuclei (%): 5%
  Population Tubulin-Different-Phenotype (%): 89% and 92%
  Total Cell Count: 772 and 677
U2OS; [1]
  Population Apoptotic (%): 50% and 66%
  Population Fragmented Nuclei (%): 8% and 7%
  Population Healthy Nuclei (%): 86% and 83%
  Population Hoechst High Intensity Objects (%): 0%
  Population Membrane Permeable-Phenotype (%): 0% and 1%
  Population Mitochondria Different-Phenotype (%): 0%
  Population Mitotic Cells (%): 50% and 33%
  Population Normal (%): 100%
  Population Pyknosed Nuclei (%): 4% and 8%
  Population Tubulin-Different-Phenotype (%): 75% and 76%
  Total Cell Count: 46 and 136
U2OS; [2]
  Population Apoptotic (%): 66% and 65%
  Population Healthy Nuclei (%): 56% and 80%
  Population Hoechst High Intensity Objects (%): 0%
  Population Membrane Permeable-Phenotype (%): 8% and 11%
  Population Mitochondria Different-Phenotype (%): 17% and 15%
  Population Mitotic Cells (%): 33% and 34%
  Population Normal (%): 100%
  Population Pyknosed Nuclei (%): 24% and 13%
  Population Tubulin-Different-Phenotype (%): 51% and 38%
U2OS; [3]
  Population Apoptotic (%): 50% and 55%
  Population Fragmented Nuclei (%): 5% and 4%
  Population Healthy Nuclei (%): 87% and 86%
  Population Hoechst High Intensity Objects (%): 0%
  Population Membrane Permeable-Phenotype (%): 0% and 1%
  Population Mitochondria Different-Phenotype (%): 0%
  Population Mitotic Cells (%): 50% and 44%
  Population Normal (%): 100% and 99%
  Population Pyknosed Nuclei (%): 7% and 8%
